Laboratory results reported in paper PMC3306454 (ACS Chemical Biology, 2012).
Values joined by “and” are separate entries in the source; they are usually repeats but may differ in a detail not shown here. Equal entries are not always repeated. “Also recorded” adds a separate entry of the source.

Legend:
[1] = tested on: HD fibroblasts and neuroblastoma cellular models; assay: Cell morphology; assay type: cell-based, Human; settings: for Toxicity as assessed by cell morphology: initial screen, 100 µM, both cellular models
Summary of the method: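 HD patient fibroblasts (r(CAG)69) and SK-N-MC neuroblastoma cells stably expressing r(CAG)74 were grown to ~60% confluence. Fresh medium with test compound was added: 100 μM for the screen, 50–300 μM for the dose series, water for untreated. Cells were kept 48 h, and microscopic images of cell morphology served as the toxicity estimate.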

[2] = tested on: RNA displaying 5’CAG/3’GAC motif; assay: Optical melting experiments; assay type: binding; settings: for ΔTm (1 equiv.): one equivalent of ligand; for ΔTm (2 equiv.): two equivalents of ligand
Summary of the method: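 RNA in Affinity Buffer was denatured at 90 °C and cooled to 15 °C, with ligand at 1 or 2 equivalents. Absorbance at 260 nm was recorded against temperature at 1 °C/min. Tm was calculated as ΔH°×1000/ΔS° − 273.15.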

[3] = tested on: SK-N-MC neuroblastoma cells stably expressing r(CAG)74; assay: RT-PCR splicing assay in neuroblastoma; assay type: cell-based, Human
Summary of the method: (§1)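 Fibroblasts were grown in MEM with 10% FBS and nonessential amino acids. SK-N-MC cells, with or without stable r(CAG)74, were grown in DMEM with 10% FBS. At ~60% confluence they received test compound at 50–300 μM final (water for untreated) for 48 h. ~1 μg total RNA was reverse transcribed with random primers, followed by RT-PCR, 2% agarose and ethidium staining. Normal isoform fraction was the normal band over total; ≥6 experiments, two-tailed t test versus untreated.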

[4] = tested on: normal neuroblastoma cell line / control cell lines that do not express r(CAG)exp; assay: RT-PCR splicing assay in control cell lines; assay type: cell-based, Human
Summary of the method: as §1

[5] = tested on: HD patient-derived fibroblasts expressing r(CAG)69; assay: RT-PCR splicing assay in HD fibroblasts; assay type: cell-based, Human; settings: for Effect on ATP2A1 splicing: initial screen, 100 µM, both cellular models
Summary of the method: as §1

r(CAG)12-MBNL1 complex = assay: TR-FRET assay, disruption of the r; assay type: biochemical
[6] = tested on: nuclear r(CAG)exp foci in HD-derived fibroblasts; assay: FISH of nuclear r; assay type: cell-based, Human
Summary of the method: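 Fibroblasts (HD line GM04281: r(CAG)17 and r(CAG)69 HTT alleles) at ~60% confluence were given test compound at 50−300 μM final, or water, for 48 h. Cells were fixed in 4% PFA/PBS at 4 °C, prehybridized (30% formamide, 2X SSC, 10 min), and hybridized with a 5′-Cy3, LNA-modified (CTG)6-CA probe. Washes were at 45 °C then 37 °C, and foci were imaged by fluorescence microscopy.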

[7] = tested on: RNA 1×1 nucleotide internal loops and fully paired RNA; assay: Competition dialysis, binding selectivity; settings: 1 µM ligand, 1.6 µM RNA, 24 h
Summary of the method: (§2)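 RNAs were run-off transcribed, carried internal loops in a GNRA-hairpin cassette with a fully paired control, and were PAGE-purified. They were folded by heating at 60 °C for 5 min, then slow cooling. Dialysis units with 1.6 μM RNA stood against 1 μM ligand in buffer (8 mM NaH2PO4, 185 mM NaCl, 1 mM EDTA, pH 7.2), stirred 200 rpm, 24 h, 20–22 °C. SDS was added (1% final); Ct was measured spectrophotometrically; Cb = Ct − Cf.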

[8] = tested on: RNA containing 5’CGG/3’GGC; assay: Fluorescence anisotropy direct binding assay
Summary of the method: (§3)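 RNA was titrated into 50 nM fluorescent test compound in Affinity Buffer (20 mM HEPES pH 7.5, 5 mM KCl, 150 mM NaCl, 1 mM MgCl2), equilibrating 5 min between additions. Anisotropy was read at ex 368 / em 500 nm and plotted against RNA concentration. Kd came from a quadratic binding equation fit.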

[9] = biological target: RNA 5’CAG/3’GUC (fully paired RNA); assay: Fluorescence anisotropy direct binding assay; settings: read-out: Dissociation constant, 5’CAG/3’GUC
Summary of the method: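 The RNA was made by run-off transcription and PAGE-purified, then folded by heating at 60 °C. Anisotropy was read at ex 368 nm and em 500 nm. Kd came from a quadratic binding fit of anisotropy versus RNA concentration.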

RNA 5’CCG/3’GCG = assay: Fluorescence anisotropy direct binding assay
Summary of the method: as §3

[10] = biological target: RNA containing the 5’CAG/3’GAC motif; assay: Fluorescence anisotropy direct binding assay; settings: read-out: Dissociation constant, 5’CAG/3’GAC
Summary of the method: as §3

RNA 5’CAG/3’GCC = assay: Competition dialysis; assay type: binding; settings: bound ligand relative to amount of RNA target
Summary of the method: as §2

RNA 5’CAG/3’GAC = assay: Competition dialysis; assay type: binding; settings: bound ligand relative to amount of RNA target
Summary of the method: as §2

[11] = tested on: RNA containing 5’CUG/3’GUC; assay: Fluorescence anisotropy direct binding assay
Summary of the method: as §3

[12] = neuroblastoma cells expressing r(CAG)74, 48 h

SMILES: N=C(N)Nc1ccc(OC(=O)c2ccc(NC(=N)N)cc2)cc1 [Compound D6, 4-guanidinophenyl 4-guanidinobenzoate]
- Effect on cell morphology ([1]; increasing concentration of D6): cell morphology is not affected
- Toxicity as assessed by cell morphology [1]: least amount of toxicity
- ΔTm (1 equiv.) [2]: 3 °C
- ΔTm (2 equiv.) [2]: 9 °C
- Effect on MAPT pre-mRNA splicing ([3]; neuroblastoma cell line expressing 74 r(CAG) repeats): slightly worsens the splicing of the MAPT pre-mRNA toward the DM-like phenotype
- Concentration giving statistically significant improvement of ATP2A1 splicing [3, 12]: 100 to 300 µM
- Concentration giving statistically significant improvement of NCOR2 splicing [3, 12]: 100 to 300 µM
- Effect on splicing of other tested transcripts ([4]; control cell lines that do not express toxic r(CAG)exp): does not affect the splicing
- Effect on MAPT pre-mRNA splicing ([4]; normal neuroblastoma cell line): more pronounced effect
- Concentration giving statistically significant improvement of NCOR2 mis-splicing ([5]; HD fibroblasts, 48 h): 100 to 300 µM and 50 to 300 µM
- Effect on ATP2A1 splicing [5]: most significantly improved ATP2A1 mis-splicing
- Fold more potent than the other compounds studied (r(CAG)12-MBNL1 complex; TR-FRET IC50): at least 20 fold
- IC50 (r(CAG)12-MBNL1 complex; pre-formed r(CAG)12-MBNL1 complex, TR-FRET): 3000 nM
- Effect on nuclear r(CAG)exp foci [6]: does not disrupt the formation of nuclear r(CAG)^exp foci; also recorded: does not significantly affect the number or the intensity of nuclear r(CAG)^exp foci

SMILES: Cn1cc(NC(=O)c2cc(NC(=O)CN=C(N)N)cn2C)cc1C(=O)NCCC(=N)N [NTSP, netropsin]
- Binding preference among RNAs [7]: slight preference for 5’CCG/3’GUC

SMILES: CN(C)c1ccc2cc3ccc(N(C)C)cc3nc2c1 [AO, Acridine Orange]
- Binding preference among RNAs [7]: little preference for binding to a fully paired RNA or any of the RNAs with 1×1 nucleotide internal loops

SMILES: COc1cccc2c1C(=O)c1c(O)c3c(c(O)c1C2=O)C[C@@](O)(C(C)=O)C[C@@H]3O[C@H]1C[C@H](N)[C@H](O)[C@H](C)O1 [DNM, Daunomycin]
- Binding preference among RNAs [7]: prefers to bind 5’CCG/3’GAC

SMILES: COc1ccc2nc3cc(Cl)ccc3c(N)c2c1 [ACMA, 9-amino-6-chloro-2-methoxy acridine]
- Binding preference among RNAs [7]: binds preferentially to the fully paired RNA and the RNA displaying 5’CCG/3’GCC

SMILES: Nc1ccc2cc3ccc(N)cc3nc2c1 [proflavin, Proflavin]
- Binding preference among RNAs [7]: little preference for binding to a fully paired RNA or any of the RNAs with 1×1 nucleotide internal loops

SMILES: N=C(N)c1ccc(-c2cc3ccc(C(=N)N)cc3[nH]2)cc1 [DAPI, 4',6-diamidino-2-phenylindole]
- Fold weaker binding to 5’CGG/3’GGC than to 5’CAG/3’GAC ([8]; fluorescence anisotropy): approximately 2.5 fold
- Kd ([8]; read-out: Dissociation constant, 5’CGG/3’GGC, direct binding assay): 500 ± 100 nM
- Kd [9]: > 3000 nM
- Toxicity as assessed by cell morphology [1]: strongest morphological changes
- ΔTm (1 equiv.) [2]: 6 °C
- ΔTm (2 equiv.) [2]: 10 °C
- Fold weaker binding to 5’CCG/3’GCC than to 5’CAG/3’GAC (RNA 5’CCG/3’GCG; fluorescence anisotropy): ~ 5 fold
- Kd (RNA 5’CCG/3’GCG; read-out: Dissociation constant, 5’CCG/3’GCG, direct binding assay): 990 ± 200 nM
- Kd [10]: 220 ± 60 nM
- Binding stoichiometry to 5’CAG/3’GCC (RNA 5’CAG/3’GCC): stoichiometric amounts
- Binding stoichiometry to 5’CAG/3’GAC (RNA 5’CAG/3’GAC): stoichiometric amounts
- Effect on ATP2A1 splicing [5]: exacerbated splicing abnormalities of ATP2A1
- Binding preference among RNAs [7]: preferentially binds to 5’CAG/3’GAC and 5’CAG/3’GCC
- Fold weaker binding to 5’CUG/3’GUC than to 5’CAG/3’GAC ([11]; fluorescence anisotropy): approximately 2.5 fold
- Kd ([11]; read-out: Dissociation constant, 5’CUG/3’GUC, direct binding assay): 550 ± 200 nM

SMILES: CCN(CC)CCCC(C)Nc1c2ccc(Cl)cc2nc2ccc(OC)cc12 (stereo not drawn) [QNC, Quinacrine]
- Binding preference among RNAs [7]: prefers to bind 5’CAG/3’GCC

SMILES: O=C1c2c(O)ccc(O)c2C(=O)c2c(NCCNCCO)ccc(NCCNCCO)c21 [MTX, Mitoxantrone]
- Binding preference among RNAs [7]: slight preference for 5’CCG/3’GAC while it discriminates against 5’CUG/3’GCC
